The record followed here is ChEMBL document CHEMBL1157314, “Antibacterial, partially acetylated oligorhamnosides from Cleistopholis patens” (2006).

Common to all, as to assay type: functional
Assay [1] concerns Staphylococcus aureus. In words: Antibacterial activity against methicillin-resistant Staphylococcus aureus ATCC 33591 after 24 hrs by broth microdilution method. Conditions: ATCC 33591, 24 h. Put shortly:
(§1)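 Broth microdilution following NCCLS M7-A6 (2003), with inoculum at the recommended densities. Isolates were placed into panel wells with an autoinoculator and grown in cation-adjusted Mueller-Hinton broth at 35°C in ambient air for overnight to 24 h. Panels were read by eye, and the MIC was taken as no visible growth.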

Assay [2] relates to Staphylococcus aureus. In words: Antibacterial activity against methicillin-resistant Staphylococcus aureus 78-13607A after 24 hrs by broth microdilution method. The essentials: as §1
In assay [3] the test system is Enterococcus faecium. The assay can be described thus: Antibacterial activity against linezolid-resistant Enterococcus faecium 11-4103A isolate after 24 hrs by broth microdilution method. The essentials: as §1
Assay [4] relates to Streptococcus. In words: Antibacterial activity against erythromycin and clindamycin-resistant beta-haemolytic sStreptococcus 91-526D isolate after 24 hrs by broth microdilution method. The essentials:
as §1

For assay [5], the system named is Enterococcus faecalis. The assay can be described thus: Antibacterial activity against gentamycin and streptomycin-resistant Enterococcus faecalis 39-11D isolate after 24 hrs by broth microdilution method. The essentials: as §1
Assay [6] deals with Bacillus sp. The assay can be described thus: Antibacterial activity against erythromycin-resistant Bacillus sp. 32-2406A isolate after 24 hrs by broth microdilution method. Particulars: Bacillus sp. (in: firmicutes). Put shortly:
as §1

Assay [7] relates to Staphylococcus. In words: Antibacterial activity against mupirocin-resistant coagulase negative Staphylococcus 63-18A isolate after 24 hrs by broth microdilution method. The essentials: as §1
The subject of assay [8] is Bacillus sp. The assay can be described thus: Antibacterial activity against tetracycline-resistant Bacillus sp. 107-1461D isolate after 24 hrs by broth microdilution method. Conditions: Bacillus sp. (in: firmicutes). Put shortly: as §1
Assay [9] relates to Corynebacterium jeikeium. The assay can be described thus: Antibacterial activity against Corynebacterium jeikeium 15-196A isolate after 24 hrs by broth microdilution method. The essentials: (§2)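 Broth microdilution following NCCLS M7-A6 (2003) inocula; isolates transferred aseptically into panel wells with an autoinoculator; cation-adjusted Mueller-Hinton broth; incubated overnight to 24 h at 35°C in ambient air; panels read by eye, MIC taken as lowest concentration with no visible growth.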

Assay [10] has as its system Streptococcus. The assay can be described thus: Antibacterial activity against mupirocin-resistant viridans group sStreptococcus 32-2395A isolate after 24 hrs by broth microdilution method. The essentials:
as §1

For assay [11], the system named is Enterococcus faecalis. In words: Antibacterial activity against vancomycin-resistant Enterococcus faecalis 48-22D isolate with vanA phenotype after 24 hrs by broth microdilution method. Put shortly:
as §1

Assay [12] concerns Staphylococcus aureus. The assay can be described thus: Antibacterial activity against mupirocin-resistant Staphylococcus aureus 4-90A isolate after 24 hrs by broth microdilution method. Put shortly:
as §1

For assay [13], the system named is Pseudomonas aeruginosa. The assay can be described thus: Antibacterial activity against sPseudomonas aeruginosa ATCC 27853 after 24 hrs by broth microdilution method. Particulars: ATCC 27853, 24 h. The essentials:
as §2

The subject of assay [14] is Staphylococcus haemolyticus. In words: Antibacterial activity against oxacillin-resistant Staphylococcus haemolyticus 107-1240C isolate after 24 hrs by broth microdilution method. The essentials:
as §1

Assay [15] has as its system Enterococcus faecium. In words: Antibacterial activity against vancomycin-resistant Enterococcus faecium 103-1232D isolate with vanB phenotype after 24 hrs by broth microdilution method. Put shortly:
as §1

Assay [16] concerns Streptococcus pneumoniae. The assay can be described thus: Antibacterial activity against multidrug resistant Streptococcus pneumoniae 68-2307B isolate after 24 hrs by broth microdilution method. Put shortly:
as §1

The test system of assay [17] is Bacillus sp. In words: Antibacterial activity against trimethoprim/sulfamethaxazole-resistant Bacillus sp. 67-1057A isolate after 24 hrs by broth microdilution method. Conditions: Bacillus sp. (in: firmicutes). The essentials:
as §1

For assay [18], the system named is Staphylococcus. The assay can be described thus: Antibacterial activity against quinupristin/dalfopristin-resistant coagulase negative Staphylococcus 90-10840A isolate after 24 hrs by broth microdilution method. Put shortly: as §1
Assay [19] deals with Streptococcus pneumoniae. In words: Antibacterial activity against penicillin-resistant Streptococcus pneumoniae 33-50B isolate after 24 hrs by broth microdilution method. The essentials:
as §1

Assay [20] has as its system Staphylococcus aureus. The assay can be described thus: Antibacterial activity against oxacillin-susceptible Staphylococcus aureus ATCC 29213 after 24 hrs by broth microdilution method. Particulars: ATCC 29213, 24 h. The essentials: as §1
The test system of assay [21] is Streptococcus pneumoniae. In words: Antibacterial activity against erythromycin and clindamycin-resistant Streptococcus pneumoniae 4-38B isolate after 24 hrs by broth microdilution method. The essentials: as §1
Assay [22] deals with Staphylococcus aureus. In words: Antibacterial activity against quinupristin/dalfopristin-resistant Staphylococcus aureus 300-12053A isolate after 24 hrs by broth microdilution method. Put shortly:
as §1

Assay [23] has as its system Enterococcus faecalis. The assay can be described thus: Antibacterial activity against ampicillin and vancomycin-susceptible Enterococcus faecalis ATCC 29212 after 24 hrs by broth microdilution method. Conditions: ATCC 29212, 24 h. The essentials: as §1
Assay [24] deals with Streptococcus. The assay can be described thus: Antibacterial activity against linezolid-resistant viridans group Streptococcus 27-2832A isolate after 24 hrs by broth microdilution method. Put shortly: as §1
Assay [25] has as its system Streptococcus. In words: Antibacterial activity against levofloxacin-resistant beta-haemolytic sStreptococcus 19-756A isolate after 24 hrs by broth microdilution method. The essentials:
as §1

The subject of assay [26] is Staphylococcus epidermidis. The assay can be described thus: Antibacterial activity against oxacillin-susceptible Staphylococcus epidermidis isolate 12-1788A isolate after 24 hrs by broth microdilution method.
Assay [27] deals with Staphylococcus aureus. The assay can be described thus: Antibacterial activity against linezolid-resistant Staphylococcus aureus 106-12591A isolate after 24 hrs by broth microdilution method. The essentials:
as §1

The subject of assay [28] is Streptococcus pyogenes. The assay can be described thus: Antibacterial activity against erythromycin-resistant Streptococcus pyogenes 91-8747 isolate after 24 hrs by broth microdilution method. The essentials: as §1
In assay [29] the test system is Streptococcus pneumoniae. The assay can be described thus: Antibacterial activity against penicillin-intermediate resistant Streptococcus pneumoniae ATCC 49619 after 24 hrs by broth microdilution method. Particulars: ATCC 49619, 24 h. The essentials: as §1
Assay [30] concerns Staphylococcus aureus. In words: Antibacterial activity against oxacillin-resistant Staphylococcus aureus ATCC 33591 after 24 hrs by broth microdilution method. Particulars: ATCC 33591, 24 h. Put shortly: as §1
For assay [31], the system named is Streptococcus. In words: Antibacterial activity against multidrug-resistant viridans group Streptococcus 58-1602D isolate after 24 hrs by broth microdilution method. Put shortly:
as §1

Assay [32] relates to Bacillus cereus. The assay can be described thus: Antibacterial activity against Bacillus cereus 24-59A isolate after 24 hrs by broth microdilution method.
Assay [33] has as its system Staphylococcus. In words: Antibacterial activity against coagulase negative linezolid-resistant Staphylococcus 82-1645A isolate after 24 hrs by broth microdilution method. The essentials: as §1
Assay [34] relates to Streptococcus pneumoniae. In words: Antibacterial activity against erythromycin-resistant and clindamycin-susceptible Streptococcus pneumoniae 35-405B isolate after 24 hrs by broth microdilution method. The essentials: as §1
Assay [35] concerns Corynebacterium sp. In words: Antibacterial activity against doxycyclin-resistant Corynebacterium sp. 105-1513C isolate after 24 hrs by broth microdilution method. Put shortly: as §1
Assay [36] has as its system Corynebacterium sp. In words: Antibacterial activity against streptomycin-resistant Corynebacterium sp. 61-5454A isolate after 24 hrs by broth microdilution method. Put shortly:
as §1

In assay [37] the test system is Enterococcus faecium. In words: Antibacterial activity against ampicillin and vancomycin-resistant Enterococcus faecium 24-45A isolate after 24 hrs by broth microdilution method. Put shortly:
as §1

Assay [38] has as its system Corynebacterium sp. In words: Antibacterial activity against rifampin-resistant Corynebacterium sp. 58-9161A isolate after 24 hrs by broth microdilution method. The essentials: as §1
In assay [39] the test system is Enterococcus faecium. The assay can be described thus: Antibacterial activity against vancomycin-resistant Enterococcus faecium 15-206A isolate with vanA phenotype after 24 hrs by broth microdilution method. Put shortly:
as §1

Assay [40] deals with Streptococcus mitis. The assay can be described thus: Antibacterial activity against penicillin-resistant Streptococcus mitis 61-2900C isolate after 24 hrs by broth microdilution method. Put shortly:
as §1

Assay [41] concerns Streptococcus. The assay can be described thus: Antibacterial activity against levafloxacin-resistant viridans group Streptococcus 107-6380A isolate after 24 hrs by broth microdilution method. Put shortly: as §1
The subject of assay [42] is Escherichia coli. The assay can be described thus: Antibacterial activity against sEscherichia coli ATCC 25922 after 24 hrs by broth microdilution method. Particulars: ATCC 25922, 24 h. The essentials:
as §2

Assay [43] has as its system Enterococcus faecium. In words: Antibacterial activity against quinupristin/dalfopristin-resistant Enterococcus faecium 65-1208A isolate after 24 hrs by broth microdilution method. The essentials: as §1
Assay [44] relates to Streptococcus. The assay can be described thus: Antibacterial activity against erythromycin-resistant and clindamycin-susceptible beta-haemolytic sStreptococcus 109-820D isolate after 24 hrs by broth microdilution method. Put shortly:
as §1

Assay [45] deals with Enterococcus faecalis. The assay can be described thus: Antibacterial activity against linezolid-resistant Enterococcus faecalis 15-5341 isolate after 24 hrs by broth microdilution method. The essentials:
as §1

The test system of assay [46] is Enterococcus faecalis. In words: Antibacterial activity against vancomycin-resistant Enterococcus faecalis 82-876D with vanB phenotype isolate after 24 hrs by broth microdilution method. The essentials: as §1

Each structure is given as a SMILES string. Values after ≈ are worked out from the molar mass of the structure shown.

Take `Cc1onc(-c2ccccc2)c1C(=O)N[C@@H]1C(=O)N2[C@@H]1SC(C)(C)[C@@H]2C(=O)O` [OXACILLIN]: the MIC in assay [1] is over 8 µg/mL; in assay [2], 8 µg/mL (≈ 19.9 µM).

`O=C(N[C@H](CO)[C@H](O)c1ccc([N+](=O)[O-])cc1)C(Cl)Cl` [CHLORAMPHENICOL]: the MIC in assay [1] is over 16 µg/mL.

As to `CCCCCCCCCCCCO[C@@H]1O[C@@H](C)[C@H](O[C@@H]2O[C@@H](C)[C@H](OC(C)=O)[C@@H](O[C@@H]3O[C@@H](C)[C@H](OC(C)=O)[C@@H](O[C@@H]4O[C@@H](C)[C@H](OC(C)=O)[C@@H](O)[C@H]4O)[C@H]3OC(C)=O)[C@H]2O)[C@@H](O)[C@H]1O`, the MIC in assay [3] was 2 µg/mL (≈ 2.13 µM); in assay [4] it was 4 µg/mL (≈ 4.26 µM); in assay [5] it was 2 µg/mL (≈ 2.13 µM); in [6], 2 µg/mL (≈ 2.13 µM); in assay [7] it was over 32 µg/mL; in [8], 2 µg/mL (≈ 2.13 µM). Besides, the MIC in assay [9] is 32 µg/mL (≈ 34.1 µM); in [10], 4 µg/mL (≈ 4.26 µM); in assay [11] it was 2 µg/mL (≈ 2.13 µM); in assay [12], over 2 µg/mL; in assay [13], over 32 µg/mL; in [14], 32 µg/mL (≈ 34.1 µM). Also, the MIC is 2 µg/mL (≈ 2.13 µM) in [15]; 4 µg/mL (≈ 4.26 µM) in assay [16]; 2 µg/mL (≈ 2.13 µM) in [17]; over 32 µg/mL in [18]; 4 µg/mL (≈ 4.26 µM) in assay [19]; 4 µg/mL (≈ 4.26 µM) in assay [20]. Moreover, the MIC in assay [21] is 4 µg/mL (≈ 4.26 µM); in assay [1], 0.5 µg/mL (≈ 0.532 µM); in assay [22], 2 µg/mL (≈ 2.13 µM); in assay [23] it was 2 µg/mL (≈ 2.13 µM); in assay [24], 4 µg/mL (≈ 4.26 µM); in assay [2], 1 µg/mL (≈ 1.06 µM). For the same compound, the MIC in assay [25] is 4 µg/mL (≈ 4.26 µM); in [26] it was over 32 µg/mL; in assay [27], 2 µg/mL (≈ 2.13 µM); in assay [28], 4 µg/mL (≈ 4.26 µM); in assay [29], 4 µg/mL (≈ 4.26 µM); in assay [30], 2 µg/mL (≈ 2.13 µM). The MIC is 4 µg/mL (≈ 4.26 µM) in assay [31]; 2 µg/mL (≈ 2.13 µM) in [32]; over 32 µg/mL in [33]; 4 µg/mL (≈ 4.26 µM) in assay [34]; 16 µg/mL (≈ 17 µM) in assay [35]; 16 µg/mL (≈ 17 µM) in assay [36]. For the same compound, the MIC is 2 µg/mL (≈ 2.13 µM) in [37]; 16 µg/mL (≈ 17 µM) in assay [38]; 2 µg/mL (≈ 2.13 µM) in [39]; 4 µg/mL (≈ 4.26 µM) in assay [40]; 4 µg/mL (≈ 4.26 µM) in assay [41]; over 32 µg/mL in assay [42]. Further, the MIC stood at 2 µg/mL (≈ 2.13 µM) in assay [43], 4 µg/mL (≈ 4.26 µM) in assay [44], 2 µg/mL (≈ 2.13 µM) in [45] and 2 µg/mL (≈ 2.13 µM) in assay [46].
